Results gathered from unrelated publications.
Protocols differ between the studies behind these lines.
Target: Tyrosine-protein kinase HCK (HCK, Homo sapiens, UniProt P08631)

Compound | read-out | technique | concentration | remaining binding [%]
CN(CCCC(F)(F)F)c1nccc(-c2cnn3ncccc23)n1 | binding |  | 1 µM | 99
c1cncc(-c2cccc(Nc3nccc(NC4CCCCC4)n3)c2)c1 | binding | competition with immobilised ligand | 10 µM | 3.1
O=C(Nc1c[nH]nc1C(=O)NC1CCNCC1)c1cc(F)cc(F)c1 | binding | competition with immobilised ligand | 1 µM | 100
C[C@H]1CCN(c2nccc(-c3cnn4ncccc34)n2)C1 | binding |  | 1 µM | 95
CN1CCN(c2cnc3c(C4CCN(C(=O)c5ccc(OC(F)(F)F)cc5N)CC4)ncnc3c2)CC1 | cell-free assay | competition with immobilised ligand | 1 µM | 95
Cc1cnc(Nc2ccc(C(=O)N3CCC(N4CCCC4)CC3)cc2)nc1-c1cc2ccccc2s1 | binding | competition with immobilised ligand | 1 µM | 74
CN(C)c1ncc(F)c(-c2cnn3ncccc23)n1 | binding |  | 1 µM | 46
CNC(=O)[C@@H]1CC[C@@H](n2c(-c3ccc4cnccc4c3)nc3ccc(C(=O)NCc4cccc(C(N)=O)c4)cc32)C1 | binding | competition with immobilised ligand | 1 µM | 93
F[C@@H]1CCN(c2nccc(-c3cnn4ncccc34)n2)C1 | binding |  | 1 µM | 78
COc1ccc2c(O[C@@H]3C[C@H]4C(=O)N[C@]5(C(=O)O)CC5/C=C\CCCCC[C@H](NC(=O)OC5CCCC5)C(=O)N4C3)cc(-c3csc(NC(=O)C(C)C)n3)nc2c1C (stereo partly drawn) | cell-free assay | competition with immobilised ligand | 1 µM | 100
COc1cnc(Nc2cccc(S(N)(=O)=O)c2)nc1N1CCN(c2ccccc2)CC1 | binding | competition with immobilised ligand | 1 µM | 100
C[C@@H](c1ccc(-n2cnc3c(N)ncnc32)cc1)N1CCc2nn(C)c(Cc3ccccc3)c2C1=O | binding | competition with immobilised ligand | 0.1 µM | 86
CS(=O)(=O)c1cc(C2(NC(=O)c3cncc4c3cnn4-c3ccc(F)cc3)CC2)ccn1 | cell-free assay | competition with immobilised ligand | 1 µM | 100
CC1CCCN1c1nccc(-c2cnn3ncccc23)n1 (stereo not drawn) | binding |  | 1 µM | 100
O=C(c1ccc(Nc2ncc(Cl)c(-c3ccc(Cl)s3)n2)cc1)N1CCC(N2CCCC2)CC1 | binding | competition with immobilised ligand | 1 µM | 100
Cc1nc(C2CCN(C(=O)c3ccc(OC(F)(F)F)cc3N)CC2)c2ncc(N3CCN(C)CC3)cc2n1 | cell-free assay | competition with immobilised ligand | 1 µM | 95
O=C(c1ccc(Nc2nccc(-c3cc4ccccc4s3)n2)cc1)N1CCC(N2CCCC2)CC1 | binding | competition with immobilised ligand | 1 µM | 100
CC(C)CC(=O)N1CCc2nc(-c3ccc(Br)cc3)nc(N(C)Cc3ccccc3)c2C1 | cell-free assay | competition with immobilised ligand | 0.1 µM | 94
N[C@H]1CCN(c2nccc(-c3cnn4ncccc34)n2)C1 | binding |  | 1 µM | 98
CCN1CCN(Cc2ccc(C(=O)Nc3ccc(C)c(Oc4ccc5c(c4)CC(=O)N5)c3)cc2C(F)(F)F)CC1 | binding | competition with immobilised ligand | 1 µM | 80
COCCOc1nc(-c2ccc(Cl)nc2)nc2c1CN(C(=O)c1ncn3ccccc13)CC2 | cell-free assay | competition with immobilised ligand | 0.1 µM | 100
